Results: ChEMBL document CHEMBL1145087 (J Med Chem, 2003)

Experiments:
[1] = biological target: T1, Mineralocorticoid receptor (Homo sapiens) (UniProt P08235); assay: Agonistic efficacy against human Mineralocorticoid receptor; format: functional
T1 sequence (whole entry): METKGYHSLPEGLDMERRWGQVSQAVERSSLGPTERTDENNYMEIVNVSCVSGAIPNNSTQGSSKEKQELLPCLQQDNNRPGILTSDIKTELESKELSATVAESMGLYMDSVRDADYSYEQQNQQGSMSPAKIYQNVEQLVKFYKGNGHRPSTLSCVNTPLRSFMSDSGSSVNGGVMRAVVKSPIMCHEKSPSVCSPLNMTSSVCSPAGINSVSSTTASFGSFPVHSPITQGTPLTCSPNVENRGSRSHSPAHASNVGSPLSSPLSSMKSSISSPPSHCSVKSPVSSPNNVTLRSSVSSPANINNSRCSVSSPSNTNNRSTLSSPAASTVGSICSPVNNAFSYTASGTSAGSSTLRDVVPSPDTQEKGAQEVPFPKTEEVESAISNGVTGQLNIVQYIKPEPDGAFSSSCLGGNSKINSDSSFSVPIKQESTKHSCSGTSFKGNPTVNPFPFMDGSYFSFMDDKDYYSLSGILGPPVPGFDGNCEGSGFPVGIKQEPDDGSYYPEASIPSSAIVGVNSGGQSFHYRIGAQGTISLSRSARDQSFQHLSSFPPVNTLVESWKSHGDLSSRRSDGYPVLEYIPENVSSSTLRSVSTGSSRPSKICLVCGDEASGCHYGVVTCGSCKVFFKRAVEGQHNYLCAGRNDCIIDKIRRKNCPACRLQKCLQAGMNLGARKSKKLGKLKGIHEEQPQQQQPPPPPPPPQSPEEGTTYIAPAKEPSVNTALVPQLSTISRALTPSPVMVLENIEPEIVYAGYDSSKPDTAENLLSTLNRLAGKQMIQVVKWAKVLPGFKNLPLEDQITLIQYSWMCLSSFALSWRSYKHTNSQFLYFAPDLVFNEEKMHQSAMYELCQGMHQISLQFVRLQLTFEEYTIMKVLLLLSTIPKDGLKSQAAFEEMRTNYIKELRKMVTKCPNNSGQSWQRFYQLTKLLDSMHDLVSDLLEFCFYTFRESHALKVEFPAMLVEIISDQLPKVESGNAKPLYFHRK
Summary of the method: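 Cell-based cotransfection assay for hMR in 96-well format. Agonist activity is read as normalized LUC expression. Efficacy is expressed relative to the maximal LUC response to aldosterone.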

Progesterone receptor [2] = biological target: T2, Progesterone receptor (Homo sapiens, UniProt P06401); assay: Agonistic activity against human progesterone receptor in CV-1 cells; format: functional, cell-based
T2 sequence (P06401 whole entry): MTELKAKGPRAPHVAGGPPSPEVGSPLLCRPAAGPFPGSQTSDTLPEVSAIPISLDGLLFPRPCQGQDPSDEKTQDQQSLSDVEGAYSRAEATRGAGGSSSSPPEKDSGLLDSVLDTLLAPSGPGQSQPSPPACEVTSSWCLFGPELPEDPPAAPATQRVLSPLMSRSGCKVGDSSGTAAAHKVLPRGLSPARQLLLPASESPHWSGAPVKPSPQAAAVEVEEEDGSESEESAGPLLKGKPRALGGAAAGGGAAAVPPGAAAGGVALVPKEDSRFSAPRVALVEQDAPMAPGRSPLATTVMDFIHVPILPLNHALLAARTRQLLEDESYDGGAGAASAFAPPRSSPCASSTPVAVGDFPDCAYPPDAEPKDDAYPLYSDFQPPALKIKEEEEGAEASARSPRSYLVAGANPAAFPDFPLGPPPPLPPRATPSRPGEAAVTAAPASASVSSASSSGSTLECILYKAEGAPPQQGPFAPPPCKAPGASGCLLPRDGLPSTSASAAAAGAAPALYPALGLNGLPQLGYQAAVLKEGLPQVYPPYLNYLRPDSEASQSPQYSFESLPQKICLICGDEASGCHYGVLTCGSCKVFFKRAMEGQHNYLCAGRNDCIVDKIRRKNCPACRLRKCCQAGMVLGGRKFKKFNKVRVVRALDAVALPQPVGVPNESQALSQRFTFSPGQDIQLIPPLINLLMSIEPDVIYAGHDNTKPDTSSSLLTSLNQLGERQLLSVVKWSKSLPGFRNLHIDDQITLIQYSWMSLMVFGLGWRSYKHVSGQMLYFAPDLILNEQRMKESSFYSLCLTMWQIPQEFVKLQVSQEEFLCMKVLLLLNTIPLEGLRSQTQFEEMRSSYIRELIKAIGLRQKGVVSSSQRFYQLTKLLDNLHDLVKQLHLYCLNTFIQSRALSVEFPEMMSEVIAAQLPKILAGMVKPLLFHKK

Progesterone receptor [3] = biological target: T2, Progesterone receptor; assay: Binding affinity towards human progesterone receptor A isoform using progesterone as radioligand
Homo sapiens [4] = species on record: Homo sapiens; assay: Relative potency for human androgen and progesterone receptors
Homo sapiens [5] = species on record: Homo sapiens; assay: Relative potency for human estrogen and progesterone receptors
Homo sapiens [6] = species on record: Homo sapiens; assay: Relative potency for human glucocorticoid and progesterone receptors
Glucocorticoid receptor = biological target: T3, Glucocorticoid receptor (Homo sapiens, UniProt P04150)
T3 sequence (P04150 whole entry): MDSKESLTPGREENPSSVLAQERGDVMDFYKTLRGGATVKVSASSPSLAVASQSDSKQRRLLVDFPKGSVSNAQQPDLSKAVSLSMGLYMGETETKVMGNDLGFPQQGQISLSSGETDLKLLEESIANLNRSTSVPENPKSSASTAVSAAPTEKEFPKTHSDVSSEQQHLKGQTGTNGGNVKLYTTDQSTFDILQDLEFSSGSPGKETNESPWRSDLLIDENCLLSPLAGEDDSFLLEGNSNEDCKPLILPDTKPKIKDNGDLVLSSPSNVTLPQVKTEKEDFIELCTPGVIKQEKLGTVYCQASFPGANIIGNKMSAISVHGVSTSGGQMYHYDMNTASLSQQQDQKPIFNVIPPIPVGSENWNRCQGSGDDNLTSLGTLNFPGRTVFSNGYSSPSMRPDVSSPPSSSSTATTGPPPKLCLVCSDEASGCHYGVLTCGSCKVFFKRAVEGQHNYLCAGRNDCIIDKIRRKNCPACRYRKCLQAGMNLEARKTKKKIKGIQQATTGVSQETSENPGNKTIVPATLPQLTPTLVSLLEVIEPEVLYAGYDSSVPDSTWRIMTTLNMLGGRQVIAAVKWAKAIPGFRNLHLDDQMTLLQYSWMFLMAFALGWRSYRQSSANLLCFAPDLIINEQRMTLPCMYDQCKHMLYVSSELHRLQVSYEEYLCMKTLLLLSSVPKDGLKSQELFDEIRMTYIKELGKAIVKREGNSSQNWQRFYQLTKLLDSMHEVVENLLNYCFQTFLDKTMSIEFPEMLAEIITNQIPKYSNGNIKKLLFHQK

| SMILES | Efficacy [1] [%] | EC50 (Progesterone receptor [2]) [nM] | Ki (Progesterone receptor [3]) [nM] | Ratio (Homo sapiens [4]) | Ratio (Homo sapiens [5]) | Ratio (Homo sapiens [6]) | IC50 (Glucocorticoid receptor) [nM] |
| --- | --- | --- | --- | --- | --- | --- | --- |
| CC1=CC(C)(C)Nc2ccc3c(c21)/C(=C/c1ccsc1)Oc1ccc(F)cc1-3 | 63 | 0.71 | 1.3 | 303 | > 1000 | 141 | 100 |
| CCc1ccccc1/C=C1\Oc2ccc(F)cc2-c2ccc3c(c21)C(C)=CC(C)(C)N3 | 50 | 2 | 2.3 | > 1000 | > 1000 | 39 | 77 |
| CC1=CC(C)(C)Nc2ccc3c(c21)/C(=C/c1ccccc1C)Oc1c(F)cccc1-3 | 70 | 1.4 | 1.5 | > 1000 | > 1000 | 212 | 297 |
| CC1=CC(C)(C)Nc2ccc3c(c21)/C(=C/c1ccccc1)Oc1c(F)cccc1-3 | > 20 | 2.1 | 0.61 | 429 | > 1000 | 119 | 250 |
| CC1=CC(C)(C)Nc2ccc3c(c21)/C(=C/c1ccncc1C)Oc1ccc(F)cc1-3 | 71 | – | 1.4 | > 1000 | 255 | 54 | 245 |
